Data published in article PMC7134392 (ChemMedChem, 2018).

What was measured:
[1] = biological target: full-length human estrogen receptor β (Homo sapiens, UniProt Q92731); assay: Competitive radiometric ligand binding assay, ERβ; conditions: relative binding affinity, estradiol = 100; single determinations for RBA < 0.01
Method in brief: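 Full-length human ERβ incubated with radiolabelled estradiol tracer and competing test compound on ice for 18–24 h. Receptor-bound tracer was adsorbed onto hydroxyapatite, washed with buffer, and counted by scintillation. Affinity was expressed as RBA relative to estradiol = 100. Most values are the average of 2–3 determinations ± SD.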

RAW264.7 cells = assay: Toxicity; assay type: cell-based; conditions: read-out: IC50 Toxicity (Tox.), Alamar blue cell viability
Method in brief: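 RAW264.7 cells were grown in RPMI 1640 with 10% FCS, 50 μM 2-mercaptoethanol and penicillin/streptomycin. Cells were seeded at 50,000 per well in phenol-red-free medium ≥12 h beforehand. In the TNFα assay setting, cells were dosed with test compound from 50 μM to 0.023 μM (three-fold steps) or DMSO. Viability was read by Alamar blue. Means ± SD are from 3 independent experiments.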

[2] = biological target: T1, full-length human estrogen receptor α (Homo sapiens, UniProt P03372); assay: Competitive radiometric ligand binding assay, ERα; conditions: relative binding affinity, estradiol = 100; single determinations for RBA < 0.01
T1 sequence (P03372 1-595): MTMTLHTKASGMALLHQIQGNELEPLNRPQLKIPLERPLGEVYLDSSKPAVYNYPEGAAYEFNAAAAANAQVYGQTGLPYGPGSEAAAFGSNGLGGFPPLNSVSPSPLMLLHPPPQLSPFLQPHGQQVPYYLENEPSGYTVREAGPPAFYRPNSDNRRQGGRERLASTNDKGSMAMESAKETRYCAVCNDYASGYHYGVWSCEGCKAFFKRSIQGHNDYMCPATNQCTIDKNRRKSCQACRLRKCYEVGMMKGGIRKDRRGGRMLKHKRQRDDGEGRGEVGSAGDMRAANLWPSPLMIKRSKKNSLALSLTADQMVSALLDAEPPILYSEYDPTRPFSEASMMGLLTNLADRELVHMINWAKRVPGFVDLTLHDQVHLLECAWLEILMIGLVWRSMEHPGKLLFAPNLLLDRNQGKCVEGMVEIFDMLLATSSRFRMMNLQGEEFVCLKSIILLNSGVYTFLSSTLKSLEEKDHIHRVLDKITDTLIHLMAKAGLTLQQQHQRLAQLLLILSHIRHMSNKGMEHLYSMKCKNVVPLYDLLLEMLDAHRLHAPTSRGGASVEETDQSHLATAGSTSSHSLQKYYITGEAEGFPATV

Chain of full-length human estrogen receptor β (Q92731 whole entry): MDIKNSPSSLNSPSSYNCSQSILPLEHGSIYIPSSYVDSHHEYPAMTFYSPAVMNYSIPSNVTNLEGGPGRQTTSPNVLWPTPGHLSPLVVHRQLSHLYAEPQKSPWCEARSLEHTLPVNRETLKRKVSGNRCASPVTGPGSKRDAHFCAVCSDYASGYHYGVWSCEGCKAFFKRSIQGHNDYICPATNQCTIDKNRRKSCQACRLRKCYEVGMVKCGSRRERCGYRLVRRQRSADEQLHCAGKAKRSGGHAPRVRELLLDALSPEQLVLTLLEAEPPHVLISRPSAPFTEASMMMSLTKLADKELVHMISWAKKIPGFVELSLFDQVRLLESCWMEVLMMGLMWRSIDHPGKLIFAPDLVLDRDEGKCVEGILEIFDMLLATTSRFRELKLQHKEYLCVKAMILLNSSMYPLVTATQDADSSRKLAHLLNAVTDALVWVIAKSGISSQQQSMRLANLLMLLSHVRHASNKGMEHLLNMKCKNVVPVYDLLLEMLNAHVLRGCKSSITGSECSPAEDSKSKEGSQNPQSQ

- RBA ERβ [1]: 0.05 ± 0.01
- RBA ERα [2]: 12.0 ± 2.0
SMILES: Cc1c(-c2ccc(O)cc2)nn(-c2ccc(O)cc2)c1-c1ccc(OCCN2CCCCC2)cc1 [Compound 1, methyl-piperidino-pyrazole]
- IC50 (RAW264.7 cells): 11.5 ± 2.4 µM
